# Assay results of several laboratories.
# Each line is one published result; the experiments were not run side by side. pIC50: −log10 of the molar value.
SMILES,cell line,assay,conditions,pIC50
CC(C)C[C@H](NC(=O)[C@H](Cc1ccccc1)NC(=O)c1cnccn1)B(O)O,COV434,"cell growth or viability, ATP luminescence",,7.80
CC(C)(C)SCCCC1=CC2C=CC=CC1C2C1CCCCC1=O (centres unmarked),Jurkat,"cell growth or viability, flow cytometry",,7.24
CCOc1cc(OCC)cc(C(=O)O[C@@H]2CN3Cc4c(cc5c(c4OC)OCO5)[C@@]24C=C[C@H](OC)C[C@@H]34)c1,MOLT-4,"cell growth or viability, WST-1",,5.12
CO[C@@H](C[C@H]1C(C)=CC[C@@H]2[C@]3(C)C[C@H](O[C@@H]4O[C@@H](C)[C@H](OC(=O)c5cccc(O)c5)[C@@H](O[C@@H]5O[C@H](CO)[C@@H](O)[C@H](O)[C@H]5NC(C)=O)[C@H]4O)[C@@H](O)C(C)(C)[C@H]3CC[C@]21C)[C@H](N)C(=O)O,LN-229,"cell growth or viability, ATP luminescence",6 days,6.89
O=c1c(O[C@@H]2O[C@H](CO)[C@@H](O)[C@H](O)[C@H]2O)c(-c2ccc(O)c(O)c2)oc2cc(O)cc(O)c12,SW780,"cell growth or viability, ATP luminescence",72 h,4.70
COc1cc(Nc2nccc(-c3cnn4nc(OC)ccc34)n2)cc(C(F)(F)F)c1,LN-229,"cell growth or viability, ATP luminescence",,6.24
Cc1cc(Nc2ncc(Cl)c(Nc3ccccc3S(=O)(=O)C(C)C)n2)c(OC(C)C)cc1C1CCNCC1,Rh4,cell growth or viability,72 h,6.47
CC(C)n1cc(C(c2ccc(/C=C/C(=O)O)s2)c2cn(C(C)C)c3ccccc23)c2ccccc21,LNCaP,"cell growth or viability, MTT",48 h,4.59
CC(=O)c1ccc(/N=N/c2cc(/C=C/C(=O)O)ccc2O)cc1,PaCa-2,"cell growth or viability, MTT",,< 4.30
C[C@H](Nc1ncnc2nc[nH]c12)c1cc2cccc(Cl)c2c(=O)n1-c1ccccc1,CD4+ T,"IL-2 release, inhibitor",,8.72
Cn1cc(C(c2cccc(/C=C/C(=O)O)c2)c2cn(C)c3ccccc23)c2ccccc21,LNCaP,"cell growth or viability, MTT",48 h,< 4.70
CCCCC1=CC2C=CC=CC1C2C1CCCCC1=O (centres unmarked),Jurkat,"cell growth or viability, flow cytometry",,7.43
COc1cccc2c1C(=O)c1c(O)c3c(c(O)c1C2=O)C[C@@](O)(C(=O)CO)C[C@@H]3O[C@H]1C[C@H](N)[C@H](O)[C@H](C)O1,MIA PaCa-2,"cell growth or viability, MTS",48 h,7.31
COc1cc2nccc(Oc3ccc(NC(=O)C4(C(=O)Nc5ccc(F)cc5)CC4)cc3)c2cc1OC,Rh4,cell growth or viability,72 h,5.51
CC(=O)OCCC1=CC2C=CC=CC1C2C1CCCCC1=O (centres unmarked),Jurkat,"cell growth or viability, flow cytometry",,7.19
CCN(CC)CCCCNc1ncc2cc(-c3cc(OC)cc(OC)c3)c(NC(=O)NC(C)(C)C)nc2n1,SW780,"cell growth or viability, MTT",5 days,7.30
O=C(O)c1cc(O)c(O)c(O)c1,PaCa-2,"cell growth or viability, MTT",,4.76
COc1cc(-c2oc3cc(O)cc(O)c3c(=O)c2O)ccc1O,SW780,"cell growth or viability, ATP luminescence",72 h,4.90
O=C(O)/C=C/c1ccc(O)c(O)c1,PaCa-2,"cell growth or viability, MTT",,5.29
COc1cc(Nc2nc(C#N)cc3c(-c4ccccc4)n[nH]c23)cc(OC)c1OC,MIA PaCa-2,"cell growth or viability, MTS",48 h,5.52
CC(=O)c1cccc(N=Nc2c(C(=O)O)cc(O)c(O)c2O)c1,PaCa-2,"cell growth or viability, MTT",,5.02
CC[C@@]1(O)C(=O)OCc2c1cc1n(c2=O)Cc2cc3ccccc3nc2-1,RPMI 8402,"cell growth or viability, MTT",96 h,8.40
COc1ccc(C(=O)O[C@@H]2CN3Cc4c(cc5c(c4OC)OCO5)[C@@]24C=C[C@H](OC)C[C@@H]34)cc1OC,MOLT-4,"cell growth or viability, WST-1",,5.13
Cc1ccc2c(c1)c(C(c1ccc(/C=C/C(=O)O)s1)c1cn(C(C)C)c3ccc(C)cc13)cn2C(C)C,LNCaP,"cell growth or viability, MTT",48 h,> 5.52
Cc1c[nH]c(/C=C2\C(=O)Nc3ccccc32)c1CCC(=O)O,SW780,"cell growth or viability, MTT",5 days,5.22
OC[C@H]1O[C@@H](Oc2cc3c(O)cc(O)cc3[o+]c2-c2ccc(O)c(O)c2)[C@H](O)[C@@H](O)[C@@H]1O,SW780,"cell growth or viability, ATP luminescence",72 h,3.77
COc1cc2c(Oc3ccc(NC(=O)C4(C(=O)Nc5ccc(F)cc5)CC4)cc3F)ccnc2cc1OCCCN1CCOCC1,Rh4,cell growth or viability,72 h,6.66
O=c1c(O)c(-c2ccc(O)c(O)c2)oc2cc(O)cc(O)c12,SW780,"cell growth or viability, ATP luminescence",72 h,4.36
O=C(O)c1ccc(C(c2c[nH]c3ccccc23)c2c[nH]c3ccccc23)cc1,LNCaP,"cell growth or viability, MTT",48 h,4.68
O=C1CCCCC1C1C2C=CC=CC1C(CCCCOC1CCCCO1)=C2 (centres unmarked),Jurkat,"cell growth or viability, flow cytometry",,6.87
CC(C)(C)OC(=O)NCCOc1cc(NC(=O)c2cnccn2)c2ncccc2c1,MIA PaCa-2,"cell growth or viability, MTT",72 h,> 6.00
FC(F)(F)c1ccc(C(c2c[nH]c3ccccc23)c2c[nH]c3ccccc23)cc1,LNCaP,"cell growth or viability, MTT",48 h,4.89
